Drawing on ChEMBL document CHEMBL1139556, “Synthesis and biological evaluation of gemcitabine-lipid conjugate (NEO6002)” (Bioorg Med Chem Lett, 2005), this text covers Growth and mortality for 2 molecules.

The subject of data set [1] is Cell line. Put plainly: Ability (9 umol/kg) tested for inhibition of BxPC-3 human pancreatic tumor growth (n=8). It counts as functional. Summed up: (§1)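 BxPC-3 human pancreatic tumour cells (5 × 10⁶) implanted subcutaneously in SCID mice. At 80–160 mm³, tumours randomised into groups. Dosing on days 1, 7, 15, 22, 26, 29 and 33, with an equal-volume vehicle control group. Tumour volume measured by Vernier calipers, followed up to 50 days. % growth = 100 × (Vt/V0), where V0 is the volume on the first treatment day.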

Data set [2] relates to Cell line. Put plainly: Ability (36 umol/kg) tested for inhibition of BxPC-3 human pancreatic tumor growth (n=8). The class given is functional. The method in brief:
as §1

Data set [3] concerns Cell line. The experiment in a line: Ability (18 umol/kg) tested for inhibition of BxPC-3 human pancreatic tumor growth (n=8). It counts as functional. The method in brief: as §1
The nature of data set [4]: Ability (18 umol/kg) tested on mortality of non-diseased CD2F1 mice at day 8 (n=8). The following applies: CD2F1, mouse, in vivo. It counts as ADME. The method in brief:
(§2)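 Multiple-dose toxicity in non-diseased CD2F1 mice. Five or six daily doses given (schedule days 1–5 or 1–6). Mortality recorded, reported as % mortality at day 8.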

Data set [5] in a line: Ability (27 umol/kg) tested on mortality of non-diseased CD2F1 mice at day 8 (n=8). The class given is ADME. The following applies: CD2F1, mouse, in vivo. Summed up:
as §2

Data set [6] is described as follows: Ability (36 umol/kg) tested on mortality of non-diseased CD2F1 mice at day 8 (n=8). It counts as ADME. The following applies: CD2F1, mouse, in vivo. The method in brief: as §2

Take `CCCCCCOCC(COP(=O)(OC)OCC(COP(=O)(OC)OCC(COCCCCCC)OCCCCCC)OC(=O)CCC(=O)OC[C@H]1O[C@@H](n2ccc(N)nc2=O)C(F)(F)[C@@H]1O)OCCCCCC` (stereo partly drawn): the Growth worked out at 1387% in the data set on Cell line [1], 1022% in the data set on Cell line [2] and 1393% with Cell line [3].
For `Nc1ccn([C@@H]2O[C@H](CO)[C@@H](O)C2(F)F)c(=O)n1` [GEMCITABINE], the mortality at 8 day was 0% in data set [4], 100% in data set [5] and 100% in data set [6]. The Growth with Cell line [1] is given as 1942%; with Cell line [3], 2007%.

Usually mortality stands for the percentage killed.
